Measured values from PubChem BioAssay.
Calls of active or inactive are those of the source. Cut-off read from the data, not from the text of the source, unless noted: active = inhibition above about 30%; inactive = the rest.

Assays:
[1] = reducers of endogenous Her2 protein level, primary screen, SKBR3 breast tumor cells, AlphaScreen, ATP viability (AID 461;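 active = Her2 level under about 52% in both replicate screens, with viability over 70% of control, limit read from the data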;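 for Her2 level: lower value means less Her2 protein in the cells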;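 for viability: percent of carrier control wells set as 100% viability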); conditions: 18-24 h, measured here: SKBR3 viability, ATP luminescence, at 10 µM
[2] = target: Receptor tyrosine-protein kinase erbB-2 (Homo sapiens) (UniProt P04626); test: as above; conditions: 18-24 h, at 10 µM, stronger effect = lower value
[3] = SK-BR-3 cell growth inhibitors, pilot screen, 24 h, human (AID 572;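 active = viability at or below 10% of carrier control in both of two separate runs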;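 note: compound exposure lasted between 18 and 24 h rather than exactly 24 h; 100% = carrier-treated control wells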); conditions: SK-BR-3 viability, CellTiter-Glo luminescence, at 10 µM, stronger effect = lower value
[4] = HUVEC growth inhibition – cell-based, human, primary screen (AID 575;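 active = viability at or below 30% in both replicate assays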;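 note: 100% = median of untreated cell wells with 0.1% DMSO on each plate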); conditions: HUVEC proliferation, CellTiter-Glo luminescence, 72 h; at 10 µM; stronger effect = lower value
How it was run: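 material = primary HUVEC, no more than 12 passages | input = 1250 cells per well | controls = vehicle and MePR control wells | measured by = CTG luminescence | times = 72 h compound incubation | format = collagen-coated 384-well format | read-out = % viability vs DMSO wells | doses = single 10 µM dose, 0.1% DMSO, from 5x medium stock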

[5] = growth inhibitors of H69AR lung tumor, primary screen, human, duplicate replicates (AID 580;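 active = viability at or under a set limit in both replicates, limit being median viability minus 3 SD, cut at about 48% in these data, passing the limit was not always enough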;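 note: 100% = mean luminescence of untreated wells and 0% = no signal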); conditions: H69AR lung tumor cells viability, ATP luminescence, 72 h; at 10 µM; stronger effect = lower value
[6] = reversal of MRP1-mediated doxorubicin resistance, pilot screen, H69AR cells, doxorubicin co-treatment (AID 601;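 active = viability loss from added drug above about 55%, and viability with drug at most 40%, in both replicates, limit read from the data, passing the limit was not always enough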); conditions: CellTiter-Glo, 72 h, at 10 µM; for differential viability (reversal): stronger effect = higher value
[7] = 384-well plate pilot, post-Golgi transport modulator project, inhibition of yeast transport mutant growth (AID 636; in the data active = inhibition above about 31%); conditions: absorbance 615 nm, about 18 h, stronger effect = higher value
[8] = growth suppression of yeast trafficking mutant, preliminary HTS, modulators of trafficking downstream of Golgi apparatus project, 1536-format plate, OD 615 nm (AID 637); conditions: yeast transport mutant growth, absorbance 615 nm, 18 h; stronger effect = higher value
[9] = H69AR cells + 2 uM doxorubicin, measured here: viability with 2 uM doxorubicin, stronger effect = lower value
[10] = H69AR cells, compound alone cytotoxicity

Receptor tyrosine-protein kinase erbB-2 (Homo sapiens), sequence (P04626 whole entry, looked up): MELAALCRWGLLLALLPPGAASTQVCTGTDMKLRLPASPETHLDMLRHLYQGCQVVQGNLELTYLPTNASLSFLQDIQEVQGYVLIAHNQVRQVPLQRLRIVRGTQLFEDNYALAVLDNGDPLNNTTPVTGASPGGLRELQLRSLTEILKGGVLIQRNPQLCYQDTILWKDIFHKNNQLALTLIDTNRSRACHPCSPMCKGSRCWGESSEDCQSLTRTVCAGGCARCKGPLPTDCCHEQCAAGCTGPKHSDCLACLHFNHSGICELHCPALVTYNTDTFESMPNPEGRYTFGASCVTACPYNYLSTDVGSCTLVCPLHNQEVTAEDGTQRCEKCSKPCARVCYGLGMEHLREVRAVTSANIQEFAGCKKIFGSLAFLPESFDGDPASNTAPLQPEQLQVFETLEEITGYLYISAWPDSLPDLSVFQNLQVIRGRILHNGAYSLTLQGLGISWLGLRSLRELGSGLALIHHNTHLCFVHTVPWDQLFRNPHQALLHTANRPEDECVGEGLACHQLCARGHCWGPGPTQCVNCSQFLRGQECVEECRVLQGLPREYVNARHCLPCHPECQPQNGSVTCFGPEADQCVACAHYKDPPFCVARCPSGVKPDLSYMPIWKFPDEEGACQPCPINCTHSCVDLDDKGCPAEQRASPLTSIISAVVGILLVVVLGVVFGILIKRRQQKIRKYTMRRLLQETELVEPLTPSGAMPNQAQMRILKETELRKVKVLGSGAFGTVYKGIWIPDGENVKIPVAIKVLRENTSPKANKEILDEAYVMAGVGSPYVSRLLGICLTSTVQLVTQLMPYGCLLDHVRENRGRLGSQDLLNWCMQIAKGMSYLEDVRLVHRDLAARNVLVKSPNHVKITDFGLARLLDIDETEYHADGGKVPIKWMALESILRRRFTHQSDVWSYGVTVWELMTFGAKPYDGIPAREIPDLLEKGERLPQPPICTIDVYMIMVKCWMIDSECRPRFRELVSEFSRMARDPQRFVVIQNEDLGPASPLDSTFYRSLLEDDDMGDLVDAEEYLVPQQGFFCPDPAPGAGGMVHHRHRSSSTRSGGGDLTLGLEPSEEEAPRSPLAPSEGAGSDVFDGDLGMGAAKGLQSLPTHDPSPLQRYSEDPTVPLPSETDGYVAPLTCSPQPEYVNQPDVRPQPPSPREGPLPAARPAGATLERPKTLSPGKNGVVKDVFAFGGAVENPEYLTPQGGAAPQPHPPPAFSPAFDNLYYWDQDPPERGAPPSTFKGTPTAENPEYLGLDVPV

| SMILES | viability [1] [%] | Her2 level [2] | viability [3] | viability [4] | viability [5] | differential viability (reversal) ([6]; H69AR cells + 2 uM doxorubicin) | viability [6, 9] [%] | viability [6, 10] [%] | inhibition [7] | inhibition [8] |
| --- | --- | --- | --- | --- | --- | --- | --- | --- | --- | --- |
| CC(NC(=O)COc1ccccc1)C(=O)NC1=NCCS1 (stereo not given) | 89 | 124% (inactive) | 89% (inactive) | 88.8% (inactive) | 94.4% (inactive) | 3.6% (inactive) | 90.8 | 94.4 | -4.36% (inactive) | -11.8% (inactive) |
| Cc1cc(C)c(C#N)c(SCc2[nH]nc3c2C(c2ccccc2)C(C#N)=C(N)O3)n1 (stereo not given) | 93 | 80.5% (inactive) | 93% (inactive) | 85.3% (inactive) | 99.7% (inactive) | 4.6% (inactive) | 95.1 | 99.7 | -5.33% (inactive) | -4.03% (inactive) |
| CCOC(=O)CN1C(=O)C2(OCCCO2)c2ccccc21 | 99 | 109% (inactive) | 99% (inactive) | 99.7% (inactive) | 101% (inactive) | 11.1% (inactive) | 89.7 | 101 | -7.66% (inactive) | -11% (inactive) |
| O=C(NCCCN1CCCC1=O)c1ccc2c(c1)NC(=O)C(N1CCOCC1)S2 (stereo not given) | 143 | 94.5% (inactive) | 143% (inactive) | 115% (inactive) | 89.5% (inactive) | 6.1% (inactive) | 83.3 | 89.5 | -6.4% (inactive) | 0.82% (inactive) |
| O=C(NCc1cccnc1)c1ccccn1 | 102 | 108% (inactive) | 102% (inactive) | 103% (inactive) | 110% (inactive) | 16.2% (inactive) | 93.9 | 110 | -4.8% (inactive) | -3.65% (inactive) |
| Cc1noc(C)c1S(=O)(=O)NCCN1CCN(c2ccccc2)CC1 | 96 | 98.5% (inactive) | 96% (inactive) | 96.4% (inactive) | 96.1% (inactive) | 3.43% (inactive) | 92.7 | 96.1 | -0.79% (inactive) | -0.79% (inactive) |
| CCNC(=O)N1c2ccc(OCC)cc2C(C)=CC1(C)C | 95.5 | 99.5% (inactive) | 95.5% (inactive) | 106% (inactive) | 89.3% (inactive) | -1.44% (inactive) | 90.8 | 89.3 | -7.76% (inactive) | -1.15% (inactive) |
| Fc1ccc(-c2csc3nnc(SCc4cccnc4)n23)cc1 | 108 | 112% (inactive) | 108% (inactive) | 85.7% (inactive) | 82.9% (inactive) | -2.03% (inactive) | 84.9 | 82.9 | -4.62% (inactive) | 8.33% (inactive) |
| CCCc1cc(C(N)=O)c(NC(=O)c2ccco2)s1 | 102 | 73.5% (inactive) | 102% (inactive) | 94.2% (inactive) | 87.3% (inactive) | -5.96% (inactive) | 93.3 | 87.3 | -3.29% (inactive) | 1.15% (inactive) |
| O=C(O)CN1C(=O)C2(OCCCO2)c2ccccc21 | 86.5 | 102% (inactive) | 86.5% (inactive) | 101% (inactive) | 85.1% (inactive) | -0.23% (inactive) | 85.4 | 85.1 | -0.91% (inactive) | 0.49% (inactive) |
| COc1ccc2cc(C(=O)NCc3ccco3)c(=Nc3ccc(C(=O)O)cc3)oc2c1 | 68 | 83% (inactive) | 68% (inactive) | 77.4% (inactive) | 55% (inactive) | -14.1% (inactive) | 69.1 | 55 | -5% (inactive) | -1% (inactive) |
| O=C(Nc1cccnc1)c1noc2c1CCCCC2 | 110 | 90% (inactive) | 110% (inactive) | 105% (inactive) | 87.3% (inactive) | -2.86% (inactive) | 90.2 | 87.3 | -0.66% (inactive) | 9.5% (inactive) |
| Cc1ccc(NC2=NC(c3ccccc3)n3c(nc(C)cc3=O)N2)cc1 (stereo not given) | 86.5 | 82% (inactive) | 86.5% (inactive) | 93.5% (inactive) | 88.5% (inactive) | 11.3% (inactive) | 77.2 | 88.5 | -2.11% (inactive) | 2.55% (inactive) |
| CCN1CCN(C(c2ccc(F)cc2)c2nnnn2Cc2cccs2)CC1 (stereo not given) | 83 | 105% (inactive) | 83% (inactive) | 89.4% (inactive) | 94.9% (inactive) | 8.46% (inactive) | 86.4 | 94.9 | -1.15% (inactive) | -0.17% (inactive) |
| O=C(c1ccco1)N1CCN(C(=O)c2cc3c(s2)-c2ccccc2OC3)CC1 | 91 | 113% (inactive) | 91% (inactive) | 107% (inactive) | 97% (inactive) | 2.87% (inactive) | 94.2 | 97 | 0.13% (inactive) | -1.64% (inactive) |
| Cc1ccc(-c2ccc(=O)n(CCC(=O)NCc3ccccn3)n2)cc1 | 94.5 | 84% (inactive) | 94.5% (inactive) | 89.3% (inactive) | 84.3% (inactive) | -1.96% (inactive) | 86.2 | 84.3 | -3.95% (inactive) | 0.81% (inactive) |

| SMILES | viability [1] [%] | Her2 level [2] | viability [3] | viability [4] | viability [5] | differential viability (reversal) ([6]; H69AR cells + 2 uM doxorubicin) | viability [6, 9] [%] | viability [6, 10] [%] | inhibition [7] | inhibition [8] |
| --- | --- | --- | --- | --- | --- | --- | --- | --- | --- | --- |
| CC1(C)Cc2c(c(N3CCOCC3)nc3sc(C#N)c(N)c23)CS1 | 92 | 122% (inactive) | 92% (inactive) | 85.2% (inactive) | 83.3% (inactive) | -1.22% (inactive) | 84.5 | 83.3 | 0.9% (inactive) | -8.67% (inactive) |
| Cc1nnc2ccc(N3CCN(c4cccc(C(F)(F)F)c4)CC3)nn12 | 97.5 | 77.5% (inactive) | 97.5% (inactive) | 75% (inactive) | 80.3% (inactive) | 18.7% (inactive) | 61.6 | 80.3 | -0.53% (inactive) | -1.15% (inactive) |
| Cc1ccc(NC(=O)Nc2ccc3c(c2)N(C)C(=O)CS3)nc1 | 108 | 68.5% (inactive) | 108% (inactive) | 45.5% (inactive) | 88.3% (inactive) | -8.16% (inactive) | 96.4 | 88.3 | -3.73% (inactive) | -0.33% (inactive) |
| CN(C(=O)c1cc2sccc2n1C)C1CCCCC1 | 91 | 106% (inactive) | 91% (inactive) | 87.7% (inactive) | 100% (inactive) | 14.7% (inactive) | 85.7 | 100 | -7.3% (inactive) | -2.13% (inactive) |
| CC(=O)c1cc(-c2ccc(F)cc2)n(CCC(=O)Nc2cc(C)[nH]n2)c1C | 105 | 82.5% (inactive) | 105% (inactive) | 102% (inactive) | 104% (inactive) | 18.3% (inactive) | 85.5 | 104 | -6.62% (inactive) | 2.46% (inactive) |
| CCn1c(=O)cc(SCC(=O)NCCN2CCN(Cc3ccccc3)CC2)c2ccccc21 | 89 | 89.5% (inactive) | 89% (inactive) | 80.5% (inactive) | 84.4% (inactive) | 7.1% (inactive) | 77.3 | 84.4 | -4.47% (inactive) | -3.09% (inactive) |
| Cc1ccc(N=C2NC(=O)CS2)c(C)c1 | 71 | 91% (inactive) | 71% (inactive) | 89.7% (inactive) | 102% (inactive) | 5.32% (inactive) | 96.7 | 102 | -5% (inactive) | 5.57% (inactive) |
| CCOC(=O)c1nnc(-c2ccccc2)o1 | 101 | 87.5% (inactive) | 101% (inactive) | 86.1% (inactive) | 88.1% (inactive) | 9.09% (inactive) | 79 | 88.1 | -1.56% (inactive) | -1.43% (inactive) |
| CCOC(=O)c1[nH]nc(-c2c(O)cc(C)cc2O)c1-c1csc(C)n1 | 94 | 106% (inactive) | 94% (inactive) | 106% (inactive) | 96.5% (inactive) | 6.7% (inactive) | 89.8 | 96.5 | -6.71% (inactive) | -2.91% (inactive) |
| CCCC(=O)N=C1SC2CS(=O)(=O)CC2N1c1ccc(CC)cc1 (stereo not given) | 97.5 | 80% (inactive) | 97.5% (inactive) | 83.2% (inactive) | 93.2% (inactive) | 7.88% (inactive) | 85.4 | 93.2 | -5.33% (inactive) | 3.61% (inactive) |
| CCOC(=O)CC(=O)Nc1c(C)cc(C)cc1C | 94.5 | 90.5% (inactive) | 94.5% (inactive) | 85% (inactive) | 102% (inactive) | 10.3% (inactive) | 91.8 | 102 | 2.57% (inactive) | -2.95% (inactive) |
| O=c1c2[nH]c3ccccc3c2ncn1CCCn1ccnc1 | 92 | 77.5% (inactive) | 92% (inactive) | 93.7% (inactive) | 96.8% (inactive) | 1.08% (inactive) | 95.7 | 96.8 | -3.77% (inactive) | -0.83% (inactive) |
| Cc1c(NC2=NC3(CCCCC3)Cc3ccccc32)c(=O)n(-c2ccccc2)n1C | 79.5 | 108% (inactive) | 79.5% (inactive) | 95.5% (inactive) | 92.5% (inactive) | 5.08% (inactive) | 87.5 | 92.5 | -5.13% (inactive) | 2.67% (inactive) |
| Cc1ccccc1S(=O)(=O)Cc1ccc(C(=O)NCc2cccnc2)o1 | 93 | 83.5% (inactive) | 93% (inactive) | 97.8% (inactive) | 94.2% (inactive) | 6.61% (inactive) | 87.6 | 94.2 | -1.84% (inactive) | -2.91% (inactive) |
| CCC1CCCCN1S(=O)(=O)c1ccc(C(=O)Nc2nnc(-c3cccs3)o2)cc1 (stereo not given) | 79.5 | 91.5% (inactive) | 79.5% (inactive) | 3.2% (active) | 16.7% (active) | -28.1% (inactive) | 44.9 | 16.7 | -8.68% (inactive) | 9.64% (inactive) |
| COc1ccc2c(c1)OC(O)(C(F)F)CC2=O (stereo not given) | 116 | 107% (inactive) | 116% (inactive) | 102% (inactive) | 93.5% (inactive) | 2.35% (inactive) | 91.2 | 93.5 | -1.04% (inactive) | -2% (inactive) |
